TbMetRS inhib = T. brucei MetRS inhibitors, primary screen, biochemical, luminescence; 360,000 tested, 0.4% active; AID 624268, 2012; methionyl-tRNA synthetase (Trypanosoma brucei brucei); purified T. brucei MetRS, ATP depletion, Kinase-Glo luminescence; inhibition, % at 11.9 µM;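 active means inhibition above a per-plate cutoff of the control wells' mean inhibition plus 3 SD, cut at about 5.5% in these data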;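 further: 0% = DMSO wells median and 100% = median of wells with control inhibitor compound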
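Dosing: 11.9 µM compound single dose, 0.9% DMSO; Assay system: purified T. brucei MetRS enzyme; Measured by: Kinase-Glo luciferase luminescence reporting remaining unconsumed ATP; Schedule: 15 min plus 2 h at 25 °C.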
H9c2 TAG inh = inhibitors of triacylglycerol accumulation, primary screen, cell-based, uHTS, fluorescence, H9c2 | 230,000 tested, 0.66% active | H9c2 cells, Nile Red lipid (TAG) fluorescence; cells loaded with 200 µM oleic acid | inhibition, % at 12.5 µM;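 active means pattern-corrected inhibition of lipid staining of at least 50% with the nuclear-stain viability signal not falling by more than 50%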;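 further: 0% = DMSO wells and 100% = triacsin C control wells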
MC4R barr agon = MC4R agonists recruiting beta-arrestin, primary screen, cell-based, luminescence, agonist arm of biased-ligand search; U2OS MC4R beta-arrestin complementation; percent of melanotan II response, DMSO zero; 360,000 tested, 0.98% active; activation, % at 8.9 µM; Melanocortin receptor 4 (Homo sapiens), P32245;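 active means activation above a per-plate cutoff, the mean activation of sample wells on that plate plus 3 SD, cut at about 8% in these data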
Target sequence (P32245 whole entry, looked up): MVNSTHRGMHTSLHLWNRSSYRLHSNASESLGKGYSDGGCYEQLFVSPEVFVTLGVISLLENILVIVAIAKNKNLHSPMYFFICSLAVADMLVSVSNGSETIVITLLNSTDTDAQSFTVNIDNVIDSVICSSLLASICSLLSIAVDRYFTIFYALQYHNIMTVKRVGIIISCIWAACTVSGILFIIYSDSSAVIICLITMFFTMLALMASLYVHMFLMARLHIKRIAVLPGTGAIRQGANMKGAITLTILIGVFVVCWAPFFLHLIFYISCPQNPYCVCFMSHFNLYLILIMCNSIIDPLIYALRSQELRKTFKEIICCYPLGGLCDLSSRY
MC4R antag cAMP = MC4R antagonists of cAMP signaling, primary screen, cell-based, TR-FRET, antagonist arm of biased-ligand search; Melanocortin receptor 4 (Homo sapiens), P32245; MC4R-expressing cells, MTII-stimulated cAMP, LANCE TR-FRET; inhibition, % at 6.5 µM; 360,000 tested, 0.48% active; AID 540295, 2011;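 active means inhibition above its plate's cutoff, the mean of tested wells on that plate plus 3 SD, cut at about 29% in these data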;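 further: 0% = Melanotan II alone and 100% = Melanotan II plus saturating MCL0020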
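Material – human MC4R-expressing U2OS cells · Repeats – no replicates · Detection – TR-FRET with Eu-cAMP and labeled anti-cAMP, 671 nm · Times – compound 30 min, challenge 1 h, detection 1 h · Compound – single nominal compound dose of 6.5 µM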
aDG glyco up = activators of alpha-DG glycosylation, primary screen, uHTS, Pro5-aDG cells, AlphaScreen; AID 624168, 2012; 360,000 tested, 0.22% active; alpha-DG glycosylation AlphaScreen (IIH6); 0% Pro5, 100% B10-LARGE cell signal; activation, % at 10 µM;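 active means activation of at least 8% versus controls, or a plate z-score of at least 8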;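 further: Pro5 are CHO cells carrying HIG-tagged alpha-DG that lacks glycosylation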
NTR1 ag = agonists of human NTR1, primary screen, imaging, U2OS cells, beta-arrestin-GFP, high content | activation, % at 20 µM | NTR1-U2OS beta-arrestin-GFP spot imaging, agonist mode | AID 493036, 2011 | 330,000 tested, 0.17% active;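 active means activation at or above 40% of the spot to cytoplasm intensity ratio, with at least 20 cells analyzed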;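 further: 0% = DMSO without peptide and 100% = 100 nM NTR1 peptide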
cAMP nonselect = nonselective cAMP signaling inhibitors, parental cells, counter-screen for MC4R biased antagonist project, cell-based, TR-FRET, U2OS, forskolin, triplicate | 1,600 tested, 26% active | shares compounds with MC4R antag cAMP | AID 602193, 2012 | inhibition, % at 6.5 µM | LANCE TR-FRET;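 active means mean inhibition over triplicates above the low-control well mean plus 3 SD, set per campaign, cut at about 13% in these data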;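 further: signal is single emission at 671 nm which falls as cellular cAMP rises; 0% = forskolin-stimulated wells and 100% = buffer without forskolin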
MC4R antag conf = MC4R cAMP antagonists, retest, confirmation, cell-based, TR-FRET. shares compounds with MC4R antag cAMP. MC4R-expressing cells, MTII-stimulated cAMP. inhibition, % at 6.5 µM. 1,600 tested, 27% active; in the data active means inhibition above about 29%;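 further: 0% = agonist stimulated wells alone and 100% = agonist stimulated wells plus saturating reference antagonist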
An asterisk follows results filed as active; · = not tested or not shown. Sampled rows, rich in hits. Any-hit rate of the full collection: about 2.4%.

SMILES	TbMetRS inhib	H9c2 TAG inh	MC4R barr agon	MC4R antag cAMP	aDG glyco up	NTR1 ag	cAMP nonselect	MC4R antag conf
COC(=O)C[C@H]1C=C[C@@H](NS(=O)(=O)c2ccccc2)[C@@H](CO)O1	0	·	·	·	0	·	·	·
Cc1cccc(Cc2nnc(CCC(=O)N3CCCCC3c3nccs3)o2)c1 (centres undefined)	-1	-6	-2	0	0	0	·	·
COc1ccc(CCNC(=O)COc2ccc([N+](=O)[O-])cc2)cc1	0	8	-1	4	0	1	·	·
CCOCCCNCc1cc(Cl)cc(Cl)c1OCC	0	-5	0	31*	0	2	1	12
CC(=O)c1sc(C(C)(C)C)cc1NC(=O)c1ccccc1C(=O)O	0	106	-1	36*	0	0	32*	56*
CC1=C2CCCC[C@@]23C2C(=O)N(C)C(=O)[C@@H]2ON3OC1 (some centres undefined)	0	·	·	·	0	·	·	·
CCOc1ccc(N(CC(=O)N/N=C/c2cccnc2)S(C)(=O)=O)cc1	0	-3	1	31*	0	0	-1	1
O=C(NC1CCCCC1)N1CCN(S(=O)(=O)c2ccc(F)cc2)CC1	0	-9	1	-2	0	-1	·	·
Cc1cc(N2CCN(C)CC2)nc(=S)[nH]1	1	19	-1	29*	0	0	0	-4
O=C1Nc2ccccc2CCc2ccccc21	0	-11	-3	1	0	-1	·	·
O=C(NCc1cccc(OC(F)(F)F)c1)c1cccc2c1C(=O)c1ccc(-c3ccc(F)cc3OCc3ccccc3)cc1S2(=O)=O	0	48	-2	4	0	0	·	·
CCC(=O)Nc1ccc2c(c1)OC[C@@H](C)N(Cc1cccc(F)c1)C[C@@H](C)[C@@H](OC)CN(C)C2=O	-1	·	·	·	0	·	·	·
C=CC[C@@H](CC(=O)N(CCO)Cc1ccccc1)C(=O)NC[C@H](OC(=O)[C@@H](CC=C)Cc1ccc(F)cc1)c1ccccc1	0	28	2	35*	-1	19	0	0
COc1ccc(C(NC(=O)C2CCN(CCOc3ccc(Cl)cc3)CC2)c2cccs2)cc1 (centres undefined)	0	5	1	1	0	·	·	·
COc1ccc(CS(=O)(=O)/C(Cl)=C(/Cl)C(=O)Nc2ccc(OC)nc2)cc1	-1	81	-2	44*	-1	1	33*	37*
CCCc1cc(=O)oc2c3c(cc(OCC(=O)N[C@@H](C)C(=O)O)c12)OC(C)(C)CC3	0	·	-1	1	0	-2	·	·
Cc1[nH]n(-c2ccccc2)c(=O)c1C=NC1CCCCCC1	0	-9	0	34*	0	-1	7	8
Cc1ccc(NC2=C(CC(=O)O)C(c3ccccc3)N(c3ccc(C)cc3)C2=O)cc1 (centres undefined)	0	·	3	31*	0	3	-4	3
O=C(Cn1cc(C(F)(F)F)ccc1=O)NC(c1ccccc1)c1ccccc1	0	-4	-1	36*	0	1	4	9
COCCNc1nc2c(c(=O)n(Cc3cccc(Cl)c3)c(=O)n2C)n1C	0	·	-2	29*	0	-1	1	0
O=C(CNC(=O)c1ccc(Cl)cc1Cl)OCC(=O)N1CCCC1=O	0	-4	-2	35*	0	1	19*	30*
COC(=O)CSc1nnc(-c2ccc(S(=O)(=O)N3CCCC3)cc2)o1	-1	·	0	34*	0	22	14*	24
O=C(N[C@H]1C/C=C\C[C@H](CC(=O)N(CCO)Cc2ccccc2)C(=O)NC[C@H](c2ccccc2)OC1=O)OCC1c2ccccc2-c2ccccc21	0	-37	0	32*	0	-1	4	-6
Cc1cc(Cl)cc(Cl)c1OCC(=O)NCc1ccco1	0	-8	-1	4	0	8	·	·
CC(=O)c1cccc(CN2CCN(C3CCCC3)C(CCO)C2)c1 (centres undefined)	0	-1	0	29*	0	0	0	4
SMILES	TbMetRS inhib	H9c2 TAG inh	MC4R barr agon	MC4R antag cAMP	aDG glyco up	NTR1 ag	cAMP nonselect	MC4R antag conf
O=C(Oc1ccccc1C(=O)Nc1ccccc1)c1ccc(Br)c([N+](=O)[O-])c1	0	-2	-1	36*	1	2	12	18
O=S(=O)(c1ccccc1)C1CON(Cc2ccccc2)C1c1ccccc1 (centres undefined)	0	·	2	30*	0	1	2	-9
COc1ccc(N2CCN(CC(=O)c3c[nH]c4ccccc34)CC2)cc1	4	-8	-1	1	0	0	·	·
CC(=O)Nc1cccc(Oc2cc(C#N)c(C#N)cc2N2CCCCCC2)c1	2	-5	0	33*	0	5	2	10
Cc1ccc(Cc2cnc(NC(=O)c3ccco3)s2)cc1	0	·	2	3	0	10	·	·
O=c1cc(O)cc2n1CCC2	-2	·	·	·	0	·	·	·
Cc1c(NC(=O)c2cc(-c3ccccc3)nc3ccccc23)c(=O)n(-c2ccccc2)n1C	0	6	1	25	-1	0	·	·
CC(=O)Nc1ccc(NC(=O)c2csc([C@H]3C[C@H](O)[C@@H](CO)O3)n2)cc1	0	-16	4	2	0	·	·	·
COc1ccc(OC)c(Cc2nnc(CCC(=O)N3CCCCC3c3nccs3)o2)c1 (centres undefined)	-1	1	1	30*	0	3	-5	-21
O=C(CCC1CCCC1)Nc1cccc(Cc2ccncc2)c1	1	·	1	33*	0	0	-3	-14
C[C@H](NC(=O)c1[nH]cnc1C(=O)Nc1ccc(CNC(=O)OC(C)(C)C)cc1)C(=O)OCc1ccccc1	0	-1	6	29*	0	32	-33	-43

From PubChem BioAssay
